In ChEMBL document CHEMBL1155086, “Synthesis and evaluation of antitubercular activity of glycosyl thio- and sulfonyl acetamide derivatives” (Bioorg Med Chem Lett, 2008):
Values after ≈ are worked out from the molar mass of the structure shown.

Legend:
[1] = tested on: Mycobacterium tuberculosis; assay: Antitubercular activity against Mycobacterium tuberculosis H37Rv after 4 weeks by agar dilution method; type: functional; conditions: 672 h
Method in brief: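 Proportion method on agar: serial twofold dilutions mixed into warm Middlebrook 7H10 agar and set as slants. Each slant surface inoculated with 10⁵ CFU of M. tuberculosis H37Rv in 10 µL, then incubated at 37 °C for 4 weeks. MIC (µg/mL) taken as the lowest concentration giving complete inhibition of colony growth. Rifampicin and isoniazid served as reference drugs.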

[2] = Cytotoxicity against african green monkey Vero C1008 cells; type: cell-based; conditions: chlorocebus sabaeus
Method in brief: (§1)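 MTS (Mosmann-type) viability assay. 10⁴ cells/well in DME with 10% foetal bovine serum plus antibiotics were pre-incubated 24 h at 37 °C, 5% CO2. Medium was then replaced with serial dilutions of compound, a standard toxic compound or DMSO, and incubated a further 24 h. MTS was added and absorbance read at 490 nm after 2 h. DMSO wells were set as 100% viability.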

[3] = Cytotoxicity against mouse bone marrow derived macrophages; type: cell-based; conditions: macrophage; method in brief: as §1

Row | SMILES | MIC [1] | Activity [2] | Activity [3]
1 | CCCCCCCCNC(=O)CS(=O)(=O)[C@@H]1OC[C@@H](OC(C)=O)[C@@H](OC(C)=O)[C@@H]1OC(C)=O | > 12.5 µg/mL |  | 
2 | CC(=O)OC[C@H]1O[C@@H](S(=O)(=O)CC(=O)NCc2ccccc2)[C@H](OC(C)=O)[C@@H](OC(C)=O)[C@@H]1OC(C)=O | 6.25 µg/mL (≈ 11.5 µM) | Non-toxic | Non-toxic
3 | CC(=O)OC[C@H]1O[C@@H](S(=O)(=O)CC(N)=O)[C@H](OC(C)=O)[C@@H](OC(C)=O)[C@@H]1O[C@@H]1O[C@H](COC(C)=O)[C@@H](OC(C)=O)[C@H](OC(C)=O)[C@H]1OC(C)=O | 25 µg/mL (≈ 33.7 µM) |  | 
4 | CC(=O)OC[C@H]1O[C@@H](S(=O)(=O)CC(N)=O)[C@@H](OC(C)=O)[C@@H](OC(C)=O)[C@@H]1OC(C)=O | > 12.5 µg/mL |  | 
5 | CC(=O)O[C@@H]1[C@H](OC(C)=O)[C@H](OC(C)=O)CO[C@H]1SCC(N)=O | 12.5 µg/mL (≈ 35.8 µM) |  | 
6 | CC(=O)OC[C@H]1O[C@@H](SCC(N)=O)[C@H](OC(C)=O)[C@@H](OC(C)=O)[C@@H]1O[C@H]1O[C@H](COC(C)=O)[C@@H](OC(C)=O)[C@H](OC(C)=O)[C@H]1OC(C)=O | > 12.5 µg/mL |  | 
7 | CC(=O)OC[C@H]1O[C@@H](SCC(=O)NCc2ccccc2)[C@H](OC(C)=O)[C@@H](OC(C)=O)[C@@H]1OC(C)=O | 6.25 µg/mL (≈ 12.2 µM) |  | 
8 | CC(=O)OC[C@H]1O[C@@H](SCC(N)=O)[C@H](OC(C)=O)[C@@H](OC(C)=O)[C@H]1OC(C)=O | 1.56 µg/mL (≈ 3.7 µM) | Non-toxic | Non-toxic
9 | CCCCCCCCCCCCNC(=O)CS[C@@H]1O[C@H](COC(C)=O)[C@@H](OC(C)=O)[C@H](OC(C)=O)[C@H]1OC(C)=O | > 12.5 µg/mL |  | 
10 | CCCCCCCCCCCCNC(=O)CS(=O)(=O)[C@@H]1O[C@H](COC(C)=O)[C@@H](O[C@@H]2O[C@H](COC(C)=O)[C@H](OC(C)=O)[C@H](OC(C)=O)[C@H]2OC(C)=O)[C@H](OC(C)=O)[C@H]1OC(C)=O | > 12.5 µg/mL |  | 
11 | CCCCCCCCNC(=O)CS(=O)(=O)[C@@H]1O[C@H](COC(C)=O)[C@@H](O[C@@H]2O[C@H](COC(C)=O)[C@H](OC(C)=O)[C@H](OC(C)=O)[C@H]2OC(C)=O)[C@H](OC(C)=O)[C@H]1OC(C)=O | > 12.5 µg/mL |  | 
12 | CC(=O)O[C@@H]1[C@@H](OC(C)=O)[C@H](OC(C)=O)CO[C@H]1S(=O)(=O)CC(N)=O | 12.5 µg/mL (≈ 32.8 µM) |  | 
13 | CC(=O)OC[C@H]1O[C@@H](S(=O)(=O)CC(N)=O)[C@H](OC(C)=O)[C@@H](OC(C)=O)[C@H]1OC(C)=O | 3.12 µg/mL (≈ 6.89 µM) | Non-toxic | Non-toxic
14 | CCCCCCCCNC(=O)CS(=O)(=O)[C@@H]1O[C@H](COC(C)=O)[C@@H](OC(C)=O)[C@H](OC(C)=O)[C@H]1OC(C)=O | > 12.5 µg/mL |  | 
15 | CC(=O)OC[C@H]1O[C@@H](SCC(N)=O)[C@H](OC(C)=O)[C@@H](OC(C)=O)[C@@H]1O[C@@H]1O[C@H](COC(C)=O)[C@@H](OC(C)=O)[C@H](OC(C)=O)[C@H]1OC(C)=O | > 12.5 µg/mL |  | 
16 | CC(=O)O[C@@H]1[C@H](OC(C)=O)[C@H](OC(C)=O)CO[C@H]1S(=O)(=O)CC(N)=O | 6.25 µg/mL (≈ 16.4 µM) | Non-toxic | Non-toxic

Row | SMILES | MIC [1] | Activity [2] | Activity [3]
17 | CCCCCCCCCCCCNC(=O)CS[C@@H]1O[C@H](COC(C)=O)[C@@H](O[C@@H]2O[C@H](COC(C)=O)[C@H](OC(C)=O)[C@H](OC(C)=O)[C@H]2OC(C)=O)[C@H](OC(C)=O)[C@H]1OC(C)=O | > 12.5 µg/mL |  | 
18 | CCCCCCCCCCCCNC(=O)CS[C@@H]1OC[C@@H](OC(C)=O)[C@@H](OC(C)=O)[C@@H]1OC(C)=O | 3.12 µg/mL (≈ 6.04 µM) | Non-toxic | Non-toxic
19 | CCCCCCCCNC(=O)CS[C@@H]1O[C@H](COC(C)=O)[C@@H](OC(C)=O)[C@H](OC(C)=O)[C@H]1OC(C)=O | > 12.5 µg/mL |  | 
20 | CC(=O)OC[C@H]1O[C@@H](O[C@H]2[C@H](OC(C)=O)[C@@H](OC(C)=O)[C@H](S(=O)(=O)CC(N)=O)O[C@@H]2COC(C)=O)[C@H](OC(C)=O)[C@@H](OC(C)=O)[C@H]1OC(C)=O | 3.12 µg/mL (≈ 4.21 µM) | Non-toxic | Non-toxic
21 | CC(=O)O[C@H]1[C@H](OC(C)=O)[C@H](OC(C)=O)CO[C@H]1S(=O)(=O)CC(N)=O | 12.5 µg/mL (≈ 32.8 µM) |  | 
22 | CC(=O)OC[C@H]1O[C@@H](SCC(N)=O)[C@@H](OC(C)=O)[C@@H](OC(C)=O)[C@@H]1OC(C)=O | 3.12 µg/mL (≈ 7.42 µM) | Non-toxic | Non-toxic
23 | CC(=O)O[C@H]1[C@H](OC(C)=O)[C@H](SCC(N)=O)OC[C@H]1OC(C)=O | > 12.5 µg/mL |  | 
24 | CC(=O)OC[C@H]1O[C@@H](S(=O)(=O)CC(N)=O)[C@H](OC(C)=O)[C@@H](OC(C)=O)[C@@H]1O[C@H]1O[C@H](COC(C)=O)[C@@H](OC(C)=O)[C@H](OC(C)=O)[C@H]1OC(C)=O | 25 µg/mL (≈ 33.7 µM) |  | 
25 | CCCCCCCCCCCCNC(=O)CS(=O)(=O)[C@@H]1OC[C@@H](OC(C)=O)[C@@H](OC(C)=O)[C@@H]1OC(C)=O | > 12.5 µg/mL |  | 
26 | CC(=O)OC[C@H]1O[C@@H](S(=O)(=O)CC(N)=O)[C@H](OC(C)=O)[C@@H](OC(C)=O)[C@@H]1OC(C)=O | 3.12 µg/mL (≈ 6.89 µM) | Non-toxic | Non-toxic
27 | CCCCCCCCCCCCNC(=O)CS(=O)(=O)[C@@H]1O[C@H](COC(C)=O)[C@@H](OC(C)=O)[C@H](OC(C)=O)[C@H]1OC(C)=O | > 12.5 µg/mL |  | 
28 | CCCCCCCCNC(=O)CS[C@@H]1O[C@H](COC(C)=O)[C@@H](O[C@@H]2O[C@H](COC(C)=O)[C@H](OC(C)=O)[C@H](OC(C)=O)[C@H]2OC(C)=O)[C@H](OC(C)=O)[C@H]1OC(C)=O | > 12.5 µg/mL |  | 
29 | CC(=O)OC[C@H]1O[C@@H](SCC(N)=O)[C@H](OC(C)=O)[C@@H](OC(C)=O)[C@@H]1OC(C)=O | 3.12 µg/mL (≈ 7.42 µM) | Non-toxic | Non-toxic
30 | CC(=O)O[C@@H]1[C@@H](OC(C)=O)[C@H](SCC(N)=O)OC[C@H]1OC(C)=O | 12.5 µg/mL (≈ 35.8 µM) |  | 
31 | CCCCCCCCNC(=O)CS[C@@H]1OC[C@@H](OC(C)=O)[C@@H](OC(C)=O)[C@@H]1OC(C)=O | > 12.5 µg/mL |  | 
32 | CC(=O)OC[C@H]1O[C@@H](O[C@H]2[C@H](OC(C)=O)[C@@H](OC(C)=O)[C@H](SCC(N)=O)O[C@@H]2COC(C)=O)[C@H](OC(C)=O)[C@@H](OC(C)=O)[C@H]1OC(C)=O | > 12.5 µg/mL |  | 
